# The list is not random: actives were taken first. Their share in the collection is about 1.8%.
# UPR CHOP act: activators of apoptotic arm of unfolded protein response (CHOP) | AID 449763 | CHO-CHOP luciferase reporter, UPR activation, luminescence; percent of tunicamycin response over DMSO baseline | 0.34% of 330,000 active | activation, % at 10 µM;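 active means at 10 µM dose, activation of 40% or more, normalized to positive control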
#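 assay system = CHO CHOP reporter cells | amount = 500 CHO-CHOP cells per well | buffer or medium = F12 with 10% FBS | incubation = 16-18 h cell attachment, then 6 h compound exposure, 37 °C | detection = luminescence read with Steady-Glo | read-out = percent activation relative to tunicamycin control | controls = tunicamycin high control, DMSO low control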
# 697 NFkB inh: inhibitors of the PMA/ionomycin-induced NF-kB reporter in 697 B cells. 697 B-cell NF-kB luciferase reporter, 16 h. inhibition, % at 4 µM. 0.33% of 330,000 active; in the data active means inhibition above about 35%
# XBP1 UPR activ: activators of adaptive arm of unfolded protein response (XBP1); CHO-XBP1 luciferase reporter, IRE1-XBP1 UPR activation, luminescence; percent of tunicamycin response, DMSO as zero; activation, % at 20 µM; 0.33% of 330,000 active; AID 463104;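 active means versus positive control, 20 µM dose yields 30% or more activation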
#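 incubation = overnight seeding at 37 °C, 6 h compound treatment at 37 °C | assay system = CHO-XBP1 cells stably carrying IRE1-XBP1-driven luciferase reporter | input = 1000 cells per well | detection = luciferase luminescence | dosing = single point, 20 µM final compound, 1% DMSO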
# Jurkat NFkB inh: lowers PMA/ionomycin-induced NF-kB signal in Jurkat cells; PMA/ionomycin-induced NF-kB luciferase reporter, luminescence; inhibition, % at 4 µM; 0.53% of 330,000 active; AID 435003; in the data active means inhibition above about 50%
# CRFR2-BP antag: CRF-BP/CRF-R2 complex antagonism; HEK293 CRF-R2/CRF-BP, CRF-induced calcium fluorescence; inhibition, % at 11.8 µM; 0.59% of 350,000 active; AID 588475;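 active means inhibition of the ligand-induced calcium signal above about 50% at the single tested concentration, limit read from the data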
# Numbers stand for hits; n = inactive; x = no result shown.
SMILES,UPR CHOP act,697 NFkB inh,XBP1 UPR activ,Jurkat NFkB inh,CRFR2-BP antag
O=C1NN(c2ccccc2)C(=O)/C1=C\c1ccccc1,n,n,n,n,n
O=C(COC(=O)C1CC(=O)N(Cc2ccco2)C1)c1ccc(OC(=O)c2ccco2)cc1 (centres undefined),n,n,n,n,82
CCOc1ccc(CNC(=O)Nc2ccccc2)cc1,n,n,n,n,n
CCCCN1/C(=C/c2cccc[n+]2C)Sc2cc(NC(C)=O)ccc21,n,n,n,n,n
COc1cc2ccccc2cc1C(=O)N/N=C/c1ccc2c(c1)OCO2,n,n,n,n,53.3
CC(=O)Nc1cccc(NC(=O)Cc2ccc3ccccc3c2)c1,n,n,n,n,n
COc1ccc(C)cc1NC(=O)CCS(=O)(=O)c1ccc2c(c1)oc(=O)n2C,n,n,n,n,n
CN(Cc1cnn(C)c1)C(=O)C1CCC(=O)N(Cc2ccc(Cl)cc2)C1 (centres undefined),n,n,n,n,n
O=C(CNC(=O)C1CCCCC1)Nc1ccc(F)c(Cl)c1,n,n,n,n,65
O=C(NCCc1ccc(F)cc1)c1ccc([N+](=O)[O-])cc1,n,n,n,n,n
CN(CC(=O)Nc1ccc2c(c1)OCCO2)CC(=O)Nc1ccc(F)c(F)c1F,n,n,n,n,67.9
O=C(C(c1ccccc1)c1ccccc1)N1CCN(CCN2C(=O)c3cccc4cccc(c34)C2=O)CC1,n,n,n,n,52
COCCn1cnc2c(c1=O)c1nc3ccccc3nc1n2/N=C/c1cccc(OC)c1,n,n,n,n,56.9
COc1cc(OC)c2c(-c3cccc(-c4ccc(O)cc4)c3)cc(=O)oc2c1,n,n,n,x,n
COc1ccc2c(c1)/C(=C/c1cc(OC)c(OC)c(OC)c1)C(=O)N2,x,x,x,x,106.1
CCCCn1c(NC(=O)c2ccco2)c(S(=O)(=O)c2ccc(C)cc2)c2nc3ccccc3nc21,x,x,x,x,n
Cn1c(-c2ccc(-c3ccccc3)cc2)c[nH]c1=S,n,n,n,n,107.5
N#Cc1c(NC(=O)CSc2nc(N)cc(=O)[nH]2)sc2c1CCCCCC2,n,n,n,n,n
COc1ccccc1C(=O)NCCC(=O)Nc1nc2ccccc2[nH]1,n,n,n,n,n
COC(=O)Nc1cccn(Cc2c(Cl)cccc2Cl)c1=O,n,n,n,n,n
COc1ccc(-c2csc3ncnc(Oc4cccc5ccc(C)nc45)c23)cc1,n,n,n,n,n
O=C(c1ccc(Cn2cnnn2)cc1)N1CCCC(Nc2ccc(F)c(F)c2)C1 (centres undefined),n,n,n,n,n
CCN1C(=O)[C@H]2[C@@H](c3ccc(OC)cc3)N3C(=O)CN(CCOC)C(=O)[C@@]3(C)[C@H]2C1=O,n,n,n,n,n
CCCCc1nc2ccccc2c(NC(=O)CN(CC)CC)c1CCC,n,n,n,n,98
Cc1ccc(C(=O)OCn2nnc3ccccc3c2=O)cc1[N+](=O)[O-],n,n,n,n,79
SMILES,UPR CHOP act,697 NFkB inh,XBP1 UPR activ,Jurkat NFkB inh,CRFR2-BP antag
CCOc1ccc(NC(=O)CSc2ccc3nnc(-c4cccnc4)n3n2)cc1,n,n,n,n,125.0
Cn1cncc1C#Cc1ccc2cc(CCO)oc(=O)c2c1,n,n,n,n,n
O=C(CSc1nn(-c2ccccc2)c(=S)s1)Nn1cnnc1,n,n,n,n,n
CCOC(=O)c1cc(S(=O)(=O)Nc2ccc(F)cc2F)cn1C,n,n,n,n,72
O=C(COC(=O)c1ccccc1C(=O)c1ccc(Cl)c([N+](=O)[O-])c1)NC1CC1,n,n,n,n,52
O=C(Nc1cccn(Cc2c(Cl)cccc2Cl)c1=O)c1c(Cl)cccc1Cl,n,n,n,n,52
CC(=O)c1c(N2CCCCC2)nc(=S)n(Cc2ccccc2)c1C,n,n,n,n,107.7
CCN(CC(=O)Nc1ccc(NC(C)=O)cc1)C(=O)c1ccc(=O)n(C)n1,n,n,n,n,98
Cc1ccc(C(=O)N2CCN(C(=O)CN3CCOCC3)C2)cc1,n,n,n,n,78
O=C(CC1C(=O)NCCN1C(=O)Nc1ccccc1)Nc1ccc2c(c1)OCO2 (centres undefined),n,n,n,n,73.6
CN1C/C(=C/c2ccccc2[N+](=O)[O-])C(=O)/C(=C\c2ccccc2[N+](=O)[O-])C1,x,x,x,x,n
O=S(=O)(c1ccccc1)c1cnn(-c2ccccc2)c1-c1ccc(F)cc1,n,n,n,n,51
Cc1cccc(OC(C)C(=O)Nc2ccccc2C(=O)N2CCCCC2)c1 (centres undefined),n,n,n,n,n
N#Cc1ccsc1NC(=O)c1cccc([N+](=O)[O-])c1,n,n,n,n,63
CCN1C(=O)[C@H]2[C@@H](c3ccc(C(F)(F)F)cc3)N[C@]3(CCCN(Cc4ccc(OC)cc4)C3=O)[C@H]2C1=O,x,x,x,x,n
COC(=O)C1=CN(CCCN2CCCC2=O)C=C(C(=O)OC)C1c1cccs1,n,n,n,n,n
CCc1c(C)nc(SCC(=O)N2CCN(c3ccccc3OC)CC2)[nH]c1=O,n,n,n,n,58
COc1ccc(CC(=O)Nc2nc(-c3ccc(OC)c(OC)c3)cs2)cc1OC,n,n,n,n,n
Cc1ccc2nc(Cl)c(/C=C/C(=O)c3ccco3)cc2c1,n,n,n,n,101
COc1ccccc1/C=C/C(=O)N1CCOCC1,n,n,n,n,85
Cc1ccc(S(=O)(=O)N2CCC(C(=O)NCC(C)(C)N3CCOCC3)CC2)c(C)c1,n,n,n,n,n
COc1cc(OC)cc(C(=O)NCC(=O)OCC(=O)Nc2ccc(C)c(S(=O)(=O)N3CCOCC3)c2)c1,n,n,n,n,n
O=C(NCc1ccncc1)C(=O)NCC1OCCN1S(=O)(=O)c1ccc(F)cc1 (centres undefined),n,n,n,n,n
COc1cccc(-n2nc(C(N)=O)c(O)cc2=O)c1,n,n,n,n,n
CC(C)(C)OC(=O)NCCCCCNC(=O)c1nc[nH]c1C(=O)NCCCCCNC(=O)OC(C)(C)C,n,n,n,n,n
COC(=O)c1ccc(OCC(O)CN2C(=O)c3ccccc3S2(=O)=O)cc1 (centres undefined),n,n,n,n,58.2
C=CCOc1ccc(/C=C2\SC(=S)N(C(C(=O)O)c3ccccc3)C2=O)cc1 (centres undefined),x,x,x,x,55.1
Cc1cccc(OCCCC(=O)NC(C)C)c1,n,n,n,n,81.6
Cc1ccc(/C=C2\SC(=S)N(CCC(=O)N3CCOCC3)C2=O)cc1,n,n,n,n,n
C[C@@H](C(=O)N=c1sc2ccccc2n1C)N1C(=O)C2CC=CCC2C1=O (some centres undefined),x,x,x,x,n

# Source: PubChem BioAssay (Sanford-Burnham Center for Chemical Genomics)
